Measurements published in ChEMBL document CHEMBL4414550, “Binding of Monovalent and Bivalent Ligands by Transthyretin Causes Different Short- and Long-Distance Conformational Changes” (J Med Chem, 2019).
Activity calls are given as the source filed them. The rule behind the calls is not given here.

Tests used:
[1] = molecular target: Transthyretin (Homo sapiens) (UniProt P02766); test: Binding affinity to His6-tagged wild-type TTR (unknown origin) expressed in Escherichia coli BL21 star (DE3) assessed as assignment of protein resonance by TROSY [1H-13C-15N] HNCA spectroscopy
Outline: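 3D HNCA spectra of TTR acquired in the presence of ligand to confirm the backbone resonance assignment. The assignment was made de novo from TROSY multidimensional experiments at 310 K, pH 7.0 and 7.4.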

[2] = molecular target: Transthyretin (Homo sapiens) (UniProt P02766); test: Binding affinity to His6-tagged wild-type TTR (unknown origin) expressed in Escherichia coli BL21 star (DE3) at 0.5:1 ratio of test compound to protein by 2D TROSY [1H-15N] spectroscopy
Outline: (§1)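 50 μM TTR in 600 μL titrated with ligand from 10 mM stocks in DMSO-d6 (up to 6 μL; at most 1% v/v DMSO-d6). 2D [1H,15N] TROSY spectra recorded at ligand/protein ratios 0, 0.5, 1.0, 1.5 and 2.0 for the monovalent ligand and 0, 0.5 and 1.0 for the bivalent ligand. Per-residue amide shifts were expressed as a combined chemical shift change in ppm.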

[3] = molecular target: Transthyretin (Homo sapiens) (UniProt P02766); test: Binding affinity to His6-tagged wild-type TTR (unknown origin) expressed in Escherichia coli BL21 star (DE3) at 1:1 ratio of test compound to protein by 2D TROSY [1H-15N] spectroscopy; outline: as §1
[4] = molecular target: Transthyretin (Homo sapiens) (UniProt P02766); test: Binding affinity to wild-type TTR (unknown origin) assessed as induction of chemical shift at E72 residue at 0.6:1 to 1:1 ratio of compound to protein by 2D TROSY [1H-15N] spectroscopy; outline: as §1
[5] = molecular target: Transthyretin (Homo sapiens) (UniProt P02766); test: Binding affinity to wild-type TTR (unknown origin) assessed as induction of chemical shift at L17 residue at 0.6:1 to 1:1 ratio of compound to protein by 2D TROSY [1H-15N] spectroscopy; outline: as §1
[6] = molecular target: Transthyretin (Homo sapiens) (UniProt P02766); test: Binding affinity to wild-type TTR (unknown origin) assessed as induction of chemical shift at A19 residue at 0.6:1 to 1:1 ratio of compound to protein by 2D TROSY [1H-15N] spectroscopy; outline: as §1
[7] = molecular target: Transthyretin (Homo sapiens) (UniProt P02766); test: Binding affinity to wild-type TTR (unknown origin) assessed as induction of chemical shift at R21 residue at 0.6:1 to 1:1 ratio of compound to protein by 2D TROSY [1H-15N] spectroscopy; outline: as §1
[8] = molecular target: Transthyretin (Homo sapiens) (UniProt P02766); test: Binding affinity to wild-type TTR (unknown origin) assessed as induction of chemical shift at G22 residue at 0.6:1 to 1:1 ratio of compound to protein by 2D TROSY [1H-15N] spectroscopy; outline: as §1
[9] = molecular target: Transthyretin (Homo sapiens) (UniProt P02766); test: Binding affinity to wild-type TTR (unknown origin) assessed as induction of chemical shift at L58 residue at 0.6:1 to 1:1 ratio of compound to protein by 2D TROSY [1H-15N] spectroscopy; outline: as §1
[10] = molecular target: Transthyretin (Homo sapiens) (UniProt P02766); test: Binding affinity to wild-type TTR (unknown origin) assessed as induction of chemical shift at H88 residue at 0.6:1 to 1:1 ratio of compound to protein by 2D TROSY [1H-15N] spectroscopy; outline: as §1
[11] = molecular target: Transthyretin (Homo sapiens) (UniProt P02766); test: Binding affinity to wild-type TTR (unknown origin) assessed as induction of chemical shift at E92 residue at 0.6:1 to 1:1 ratio of compound to protein by 2D TROSY [1H-15N] spectroscopy; outline: as §1
[12] = molecular target: Transthyretin (Homo sapiens) (UniProt P02766); test: Binding affinity to wild-type TTR (unknown origin) assessed as induction of chemical shift at T96 residue at 0.6:1 to 2:1 ratio of compound to protein by 2D TROSY [1H-15N] spectroscopy; conditions: in the assay text read “0.6:1 to 1:1 ratio” for “0.6:1 to 2:1 ratio”; outline: as §1
[13] = molecular target: Transthyretin (Homo sapiens) (UniProt P02766); test: Binding affinity to wild-type TTR (unknown origin) assessed as induction of chemical shift at A108 residue at 0.6:1 to 1:1 ratio of compound to protein by 2D TROSY [1H-15N] spectroscopy; outline: as §1
[14] = molecular target: Transthyretin (Homo sapiens) (UniProt P02766); test: Binding affinity to wild-type TTR (unknown origin) assessed as induction of chemical shift at A109 residue at 0.6:1 to 1:1 ratio of compound to protein by 2D TROSY [1H-15N] spectroscopy; outline: as §1
[15] = molecular target: Transthyretin (Homo sapiens) (UniProt P02766); test: Binding affinity to wild-type TTR (unknown origin) assessed as induction of chemical shift at L110 residue at 0.6:1 to 1:1 ratio of compound to protein by 2D TROSY [1H-15N] spectroscopy; outline: as §1
[16] = molecular target: Transthyretin (Homo sapiens) (UniProt P02766); test: Binding affinity to wild-type TTR (unknown origin) assessed as induction of chemical shift at Y114 residue at 0.6:1 to 1:1 ratio of compound to protein by 2D TROSY [1H-15N] spectroscopy; outline: as §1
[17] = molecular target: Transthyretin (Homo sapiens) (UniProt P02766); test: Binding affinity to wild-type TTR (unknown origin) assessed as induction of chemical shift at S117 residue at 0.6:1 to 1:1 ratio of compound to protein by 2D TROSY [1H-15N] spectroscopy; outline: as §1
[18] = molecular target: Transthyretin (Homo sapiens) (UniProt P02766); test: Binding affinity to wild-type TTR (unknown origin) assessed as induction of chemical shift at T118 residue at 0.6:1 to 1:1 ratio of compound to protein by 2D TROSY [1H-15N] spectroscopy; outline: as §1
[19] = molecular target: Transthyretin (Homo sapiens) (UniProt P02766); test: Binding affinity to wild-type TTR (unknown origin) assessed as increase in bound resonance at L55 residue at 0.5:1 to 1:1 ratio of compound to protein by 2D TROSY [1H-15N] spectroscopy; outline: as §1
[20] = molecular target: Transthyretin (Homo sapiens) (UniProt P02766); test: Binding affinity to wild-type TTR (unknown origin) assessed as induction of chemical shift at H90 residue at 1:1 ratio of compound to protein by 2D TROSY [1H-15N] spectroscopy; outline: as §1
[21] = molecular target: Transthyretin (Homo sapiens) (UniProt P02766); test: Binding affinity to wild-type TTR (unknown origin) assessed as induction of chemical shift perturbation at A120 residue at 1:1 ratio of compound to protein by 2D TROSY [1H-15N] spectroscopy; outline: as §1
[22] = molecular target: Transthyretin (Homo sapiens) (UniProt P02766); test: Binding affinity to wild-type TTR (unknown origin) assessed as chemical shift perturbation at protein dimer-dimer interface at 1:1 ratio of compound to protein by 2D TROSY [1H-15N] spectroscopy; outline: as §1
[23] = molecular target: Transthyretin (Homo sapiens) (UniProt P02766); test: Binding affinity to wild-type TTR (unknown origin) assessed as chemical shift perturbation at DE loops at 1:1 ratio of compound to protein by 2D TROSY [1H-15N] spectroscopy; outline: as §1
[24] = molecular target: Transthyretin (Homo sapiens) (UniProt P02766); test: Binding affinity to wild-type TTR (unknown origin) assessed as chemical shift perturbation at H1 helix at 1:1 ratio of compound to protein by 2D TROSY [1H-15N] spectroscopy; outline: as §1
[25] = molecular target: Transthyretin (Homo sapiens) (UniProt P02766); test: Binding affinity to wild-type TTR (unknown origin) assessed as chemical shift perturbation at EH1 loops at 1:1 ratio of compound to protein by 2D TROSY [1H-15N] spectroscopy; outline: as §1
[26] = molecular target: Transthyretin (Homo sapiens) (UniProt P02766); test: Binding affinity to wild-type TTR (unknown origin) assessed as chemical shift perturbation at CD loops at 1:1 ratio of compound to protein by 2D TROSY [1H-15N] spectroscopy; outline: as §1
[27] = molecular target: Transthyretin (Homo sapiens) (UniProt P02766); test: Binding affinity to wild-type TTR (unknown origin) assessed as induction of chemical shift perturbation at V93 residue at 1:1 ratio of compound to protein by 2D TROSY [1H-15N] spectroscopy; outline: as §1
[28] = molecular target: Transthyretin (Homo sapiens) (UniProt P02766); test: Binding affinity to wild-type TTR (unknown origin) assessed as chemical shift perturbation at K9 residue at 1:1 ratio of compound to protein by 2D TROSY [1H-15N] spectroscopy; outline: as §1
[29] = molecular target: Transthyretin (Homo sapiens) (UniProt P02766); test: Binding affinity to wild-type TTR (unknown origin) assessed as formation of hydrogen bond between A25 and T49 at 1:1 ratio of compound to protein by 2D TROSY [1H-15N] spectroscopy

O=C(O)c1ccccc1Nc1cc(Cl)c(OCCCCCCCOc2c(Cl)cc(Nc3ccccc3C(=O)O)cc2Cl)c(Cl)c1
Activity [1]: Active
Activity [2]: Active
Activity [3]: Active
Activity [4]: Active
Activity [5]: inactive
Activity [6]: inactive
Activity [7]: inactive
Activity [8]: inactive
Activity [9]: inactive
Activity [10]: inactive
Activity [11]: inactive
Activity [12]: inactive
Activity [13]: inactive
Activity [14]: inactive
Activity [15]: inactive
Activity [16]: inactive
Activity [17]: inactive
Activity [18]: inactive
Activity [19]: Active
Activity [20]: Active
Activity [21]: Active
Activity [22]: Active
Activity [23]: Active
Activity [24]: Active
Activity [25]: Active
Activity [26]: Active
Activity [27]: Active
Activity [28]: Active
Activity [29]: Active

O=C(O)c1ccc2nc(-c3cc(Cl)cc(Cl)c3)oc2c1
Activity [1]: Active
Activity [2]: Active
Activity [19]: Active
Activity [20]: Active
Activity [21]: Active
